# CHT block: inhibitors of human choline transporter CHT | High affinity choline transporter 1 (Homo sapiens), Q9GZV3 | CHT-expressing cells, membrane potential dye, choline response; hits give low values | B-score at 10 µM | 310,000 tested, 0.86% active | AID 488975, 2010;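 active = B-score over 3 SD under the library average, and starting fluorescence ratio not unusually high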;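 note: choline stimulus applied at its EC90 after an EC20 pre-addition; B-score computed on integrated fluorescence ratio after choline addition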
# GalR3 antagonist: GalR3 antagonists in HEK293 cells, primary screen, cell-based, fluorescence readout; AID 651719, 2012; Galanin receptor type 3 (Homo sapiens), O60755; 360,000 tested, 0.44% active; HEK293 GalR3-CNG cAMP membrane potential fluorescence; galR3 body fused to GalR1 C-terminus; inhibition, % at 3 µM;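 active = inhibition above the screen-wide average plus 3 SD, cut at about 13% in these data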;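 note: forskolin and galanin both at EC90 stimulate the cells; cAMP rise reported by CNG channel membrane potential dye signal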
# Target sequence (O60755 1-299 limits assumed): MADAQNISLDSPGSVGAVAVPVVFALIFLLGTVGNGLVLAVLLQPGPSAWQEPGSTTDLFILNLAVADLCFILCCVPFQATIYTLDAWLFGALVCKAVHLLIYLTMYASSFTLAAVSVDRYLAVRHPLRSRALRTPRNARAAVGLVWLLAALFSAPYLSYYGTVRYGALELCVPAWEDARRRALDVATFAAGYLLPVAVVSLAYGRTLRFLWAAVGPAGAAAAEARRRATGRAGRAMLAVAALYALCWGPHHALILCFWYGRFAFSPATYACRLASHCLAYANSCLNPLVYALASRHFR
# CHT allo act: CHT positive allosteric modulators, primary screen, cell-based, membrane potential dye, choline EC20; High affinity choline transporter 1 (Homo sapiens), Q9GZV3; CHT-expressing cells; hits give high values; LV-AA mutant CHT in HEK293 cells; B-score at 10 µM; 310,000 tested, 0.49% active; AID 488977, 2010;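 active = initial fluorescence not abnormally high and integrated response B-score, plate-corrected, over 3 SD above library mean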
# NR2E3 ag-1: NR2E3 agonists in two-hybrid cells, primary screen, cell-based, luminescence, CHO-S, Gal4-NCOR/VP16-NR2E3 | Photoreceptor-specific nuclear receptor (Homo sapiens), Q9Y5X4 | luciferase | inhibition of corepressor binding, % at 3.98 µM | 360,000 tested, 0.35% active;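 active = inhibition above the mean of all tested compounds plus 3 SD, cut at about 70% in these data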;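 note: higher means lower luciferase signal from less NR2E3 corepressor binding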
# NR2E3 ag-2: inhibitors of NR2E3-RetCOR corepressor binding, primary screen, NR2E3 agonist project, biochemical, TR-FRET, GST-NR2E3, biotin-RetCOR; AID 2300, 2010; 320,000 tested, 0.12% active; inhibition of corepressor binding, % at 4.78 µM; 1536-well;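 active = percent inhibition above the cutoff of mean plus 3 SD of all tested compounds, set per screening campaign, cut at about 20% in these data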
#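 Material: NR2E3–RetCOR corepressor complex / Incubation: Compound–protein incubation for 5 h at 4 °C / Dosing: compound at 4.8 µM, single dose / Detection: time-resolved FRET / Benchmarks: high control biotin, low control 0.6% DMSO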
# COUP-TFII inh: NR2F2 transcriptional activity inhibitors, primary screen, cell-based, luciferase reporter, HEK293T, luminescence; 370,000 tested, 0.7% active; inhibition, % at 8.6 µM; HEK293T NGFI-A luciferase reporter; COUP transcription factor 2 (Homo sapiens), P24468;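 active = inhibition above a per-plate cutoff, mean inhibition of test wells between control levels plus 3 SD, cut at about 38% in these data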;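 note: cells cotransfected with COUP-TFII expression vector driving the NGFI-A reporter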
# GalR3 antag conf: GalR3 antagonist hit confirmation, cell-based, fluorescence, triplicate; inhibition, % at 3 µM; HEK293 GalR3 CNG cAMP biosensor, membrane potential fluorescence; galR3 fused to GalR1 carboxy tail; challenged with forskolin and galanin at EC90; shares compounds with GalR3 antagonist; 1,600 tested, 59% active;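 active = inhibition above the primary screen's cutoff, the mean inhibition of all screened compounds plus 3 SD, cut at about 13% in these data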
# HEK-CNG parental: nonspecific cAMP agonists in parental HEK-CNG cells, counter-screen for GalR3 antagonist project, cell-based, fluorescence, high throughput; activation, % at 3 µM; HEK293-CNG parental cells, cAMP membrane potential fluorescence; normalised: DMSO wells 0%, forskolin wells 100%; AID 652268, 2013; shares compounds with GalR3 antagonist; 1,600 tested, 10% active; in the data active = activation above about 1.3%
# A number is an active result; - = inactive; . = not tested or not shown. This is a sample that favours compounds with a hit; in the whole collection about 2.3% have one here.
SMILES,CHT block,GalR3 antagonist,CHT allo act,NR2E3 ag-1,NR2E3 ag-2,COUP-TFII inh,GalR3 antag conf,HEK-CNG parental
COc1ccccc1C(=O)Nc1cc2c(cc1C(=O)O)OCCCO2,-,12.7,-,-,-,-,-,-
CCCCCCSc1nnc(N)s1,-,-,-,-,-,-,.,.
Cc1ccc(S(=O)(=O)Nc2ncnc3sc(C)c(C)c23)cc1,.,-,.,-,-,-,.,.
C=CCN1[C@H](C#N)[C@@H](c2ccccc2)[C@H]1CO,.,.,.,.,.,-,.,.
CCCn1c2ccccc2c2nnc(SCc3[nH]c(=O)[nH]c3C(=O)CCCCC(=O)OCC)nc21,-,16.8,-,-,-,-,-,-
COC(CNC(=O)[C@H](Cc1c[nH]c2ccccc12)NC1(C(=O)NCc2ccccc2)CCCCC1)OC,.,.,.,.,.,-,.,.
COc1ccc(C=NNC(=O)c2cc(-c3ccc(C)c(C)c3)n[nH]2)cc1OCc1ccccc1,.,.,.,.,.,-,.,.
O=c1c2ccccc2n(Cc2ccccc2)n1[C@@H](Cc1ccccc1)Cn1cc(-c2ccc(-c3ccccc3)cc2)nn1,.,.,.,.,.,-,.,.
Cc1cc(C)c(C(=O)/C=C/C=C/c2ccccc2)c(=O)[nH]1,-,-,-,-,-,-,.,.
C=CC[C@@H]1NN2C(=O)[C@@H](CCCC)[C@@H]3c4cc5ccccc5cc4C=NN3[C@@H]2c2cc3ccccc3cc21,.,.,.,.,.,-,.,.
COc1cc(-c2cnc3c(NC=O)cc(-c4ccccc4)cn23)cc(OC)c1OC,.,-,.,-,.,-,.,.
CCOc1ccc(NC(=S)NC(=O)c2c(Cl)cnn2CC)c([N+](=O)[O-])c1,-,13.5,-,-,-,-,-,-
COC(=O)C1=C(C)N(Cc2cccc(C(F)(F)F)c2)C(=NCc2ccc3c(c2)OCO3)NC1c1ccc(F)cc1 (stereo not given),.,-,.,.,.,-,.,.
CC(C)C[C@H](NC(C)(C)C(=O)NC1CCCCC1)C(=O)NCCc1c[nH]c2ccccc12,.,.,.,.,.,-,.,.
O=C(NCCOc1ccccc1)c1n[nH]c(=O)c2ccccc12,-,20.4,-,-,-,-,-,-
COc1ccc(CC2(CO)CCN(Cc3cccc(OC)c3OC)CC2)cc1,-,26.1,-,-,-,-,-,2.1
Cc1nc2ccccn2c1C(=O)N/N=C/c1ccccc1,-,-,-,-,-,-,.,.
CCC(CO)Nc1cccc2c1S(=O)(=O)N(Cc1cn(Cc3cccc(C(F)(F)F)c3)nn1)Cc1ccccc1O2 (stereo not given),.,.,.,.,.,-,.,.
CCC(Sc1nc2ccccc2s1)C(=O)Nc1nnc(C)s1 (stereo not given),-,-,-,-,-,-,.,.
Nc1c(Cl)cc(-c2csc(NC(CO)c3nc4ccccc4n3CCOCCO)n2)cc1Cl (stereo not given),-,64,-,-,-,-,-,-
COc1cc(C(=O)Nc2cccc(S(=O)(=O)N3CCCC3)c2)cc(OC)c1C,-,14,-,-,-,-,-,-
O=C(CSc1nnc(-c2ccccc2)n1-c1ccccc1)Nc1cccc2ccccc12,.,.,.,.,.,-,.,.
C[C@@H](CCCCC1(C)OCCO1)CCC(=O)N(c1ccccc1)c1ccccc1,.,.,.,.,.,-,.,.
N#Cc1c(N)sc(=S)c2c1CCN(Cc1ccccc1)C2,-,.,-,.,-,.,.,.
COc1ccc(-n2c(SCc3ccc([N+](=O)[O-])cc3)nnc2-c2ccccc2)cc1,-,57.2,-,-,-,-,63.5,-
SMILES,CHT block,GalR3 antagonist,CHT allo act,NR2E3 ag-1,NR2E3 ag-2,COUP-TFII inh,GalR3 antag conf,HEK-CNG parental
CCn1c(Cc2cccs2)nnc1SCC(=O)Nc1ccc(Cl)cc1C,.,.,.,.,.,-,.,.
CCOc1ncccc1C(=O)OCC(=O)c1ccccc1Br,-,16,-,-,-,-,-,-
S=c1[nH]nc(COc2ccccc2)n1Cc1ccccc1,-,-,-,-,-,-,.,.
C/C(=C/C(=O)Nc1cccc(F)c1)N1CCCC1,-,17,-,-,-,-,-,-
O=C(CN1CCN(Cc2ccccc2F)C1=O)NC1CCCC1,-,13,-,-,-,-,-,-
COc1ccc(/C=N/NC(=O)C(=O)N2CCCCCC2)cc1[N+](=O)[O-],-,16.5,-,-,-,-,21.7,-
C[C@H]1C2CC(OC(=O)NCCCc3ccccc3)C(C2)[C@H]2CCCCN21 (stereo not given in full),.,.,.,.,.,-,.,.
C=CCN(CC#CC1=CCCCC1)CC1CC1,.,.,.,.,.,-,.,.
Cc1c2ccccc2nc2ccccc12,-,-,-,-,-,-,.,.
COCC1CCN(C(=O)c2cc(COc3ccc(F)cc3Cl)on2)C1 (stereo not given),.,-,.,-,.,-,.,.
COC(=O)[C@H](C(C)C)N1CCc2nnn(Cc3ccccc3)c2-c2cc(F)ccc2S1(=O)=O,.,.,.,.,.,-,.,.
CCN(CC)S(=O)(=O)c1ccc(N2CCOCC2)c(NC(=O)COc2ccccc2)c1,-,.,-,-,-,-,12.9,-
CC1CCN(c2ccc(C(=O)O)cc2NS(=O)(=O)c2ccccc2)CC1,.,.,.,.,.,-,.,.
Cc1cc(/C=N/n2c(COc3ccccc3)nc3ccccc3c2=O)c(O)c([N+](=O)[O-])c1,-,31,-,-,-,-,44,-
O=C(C1CCCO1)N1CCN(C2=Nc3ccccc3Sc3ccccc32)CC1 (stereo not given),.,.,.,.,.,-,.,.
Cc1nc(SCc2nc3ccccc3[nH]2)c2oc3ccc(Br)cc3c2n1,.,14,.,-,.,-,28,-
Cc1cc(NC(=O)c2ccc(NS(=O)(=O)c3ccc(F)cc3)cc2)no1,.,.,.,.,.,-,.,.
COC(=O)c1ccccc1NC(=O)CN1CCc2ccccc2C1,-,-,-,-,-,-,.,.
